LANA-H2B inh = blocks KSHV LANA binding to histone H2A/H2B; Q9QR71; cell-free LANA-H2A/H2B peptide, fluorescence polarization; inhibition, % (no concentration beside the values); 320,000 compounds, 0.6% hits; AID 2629; in the data active means inhibition mostly above about 10%, no sharp cut-off; inactive means mostly below about 6.7%
ASAP1 inh = inhibitors of human ASAP1 ArfGAP activity; 360,000 compounds, 0.19% hits; AID 624377; inhibition, % at 16.5 µM; ASAP1-stimulated ARF1 GTP hydrolysis, GDP FP detection; Q9ULH1; in the data active means inhibition above about 25%
Target sequence (Q9ULH1 325-724 limits assumed): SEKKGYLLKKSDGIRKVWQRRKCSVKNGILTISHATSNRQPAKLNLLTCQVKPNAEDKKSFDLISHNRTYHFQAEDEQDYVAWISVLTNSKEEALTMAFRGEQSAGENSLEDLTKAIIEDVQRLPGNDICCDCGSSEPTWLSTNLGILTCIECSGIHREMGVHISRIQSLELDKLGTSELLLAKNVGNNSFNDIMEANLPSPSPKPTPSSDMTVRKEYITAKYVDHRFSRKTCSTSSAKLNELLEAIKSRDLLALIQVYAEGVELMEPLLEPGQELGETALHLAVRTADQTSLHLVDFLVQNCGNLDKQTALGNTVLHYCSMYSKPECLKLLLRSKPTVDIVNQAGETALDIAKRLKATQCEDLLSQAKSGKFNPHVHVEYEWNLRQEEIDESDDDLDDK
CR mimetic SO = lowers age-related superoxide in aged yeast cells; S. cerevisiae aged cells, superoxide DHE fluorescence; stronger effect = lower value; superoxide response (% of plate mean), % at 10 µM; 330,000 compounds, 0.18% hits;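 active means superoxide response under a set limit, about three screen SD below normal, cut at about 65% in these data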;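 further: yeast aged for seven days with compound at 30 °C before DHE staining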
ARFGAP1 inh = rat ARFGAP1 inhibition | Q62848 | Arfgap1-stimulated ARF1 GTP hydrolysis, GDP FP detection | inhibition, % at 16.5 µM | 360,000 compounds, 0.26% hits | AID 651572;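 active means inhibition above a per-plate limit, mean inhibition of low control wells plus 3 SD, cut at about 25% in these data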
Target sequence (Q62848 1-136 limits assumed): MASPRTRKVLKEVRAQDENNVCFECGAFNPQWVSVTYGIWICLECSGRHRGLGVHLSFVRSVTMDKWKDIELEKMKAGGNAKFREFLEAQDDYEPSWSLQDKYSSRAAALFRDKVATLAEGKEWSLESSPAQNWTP
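material = rat Arfgap1 catalytic domain, aa 1-136 | also added = human ARF1(Δ1-17)-GTP substrate | compound dosing = one concentration, 16.5 µM, DMSO 1.26% | times = GTP hydrolysis reaction 2 h at 25 °C | measured by = FP, GDP Alexa 633 tracer displaced from anti-GDP antibody, 620/688 nm | evaluation = percent inhibition of Arfgap1-stimulated GTP hydrolysis | replication = single well per compound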
proCasp7 act = counter-screen: procaspase-7 (human) activation. P55210. recombinant procaspase-7, Ac-DEVD-pNA absorbance 405 nm; D23A/D198A/D206A triple mutant, cannot self-cleave; scale: DMSO 0, 5 µM enzyme 100. activation, % at 8.5 µM. 330,000 compounds, 0.093% hits. AID 463210;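 active means percent activation above the screen-wide mean plus 3 SD, cut at about 25% in these data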
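buffer or medium = Zinc-free HEPES/NaCl buffer, pH 7.4 | material = Procaspase-7 triple mutant (PC-7 D3A) | input = 2 µM procaspase-7 mutant as dispensed | signal = Epi-absorbance of released pNA at 405 nm, two timepoints | timing = 1 h preincubation, 2 h reaction | replicates = singlicate compound testing | evaluation = % activation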
procasp3 activ = activates human procaspase-3; 330,000 compounds, 0.11% hits; recombinant procaspase-3 D3A, Ac-DEVD-pNA absorbance 405 nm; activation, % at 8.5 µM; AID 463141; P42574;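 active means activation above the mean of all tested compounds plus 3 SD, cut at about 21% in these data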
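System: Procaspase-3 D3A mutant. Medium: Zinc-free 300 mM NaCl, 50 mM HEPES, 0.01% Triton X-100. Schedule: 1 h preincubation plus 2 h reaction at 25 °C. Measured by: 405 nm absorbance of p-nitroaniline, reads at 0 and 120 min. Read-out: percent activation relative to control range.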
ARFGAP1 inh conf = confirmation of rat ARFGAP1 inhibitors; ARFGAP1-stimulated ARF1 GTP hydrolysis, GDP tracer FP; shares compounds with ARFGAP1 inh; inhibition, % at 16.5 µM; 890 compounds, 30% hits;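 active means average inhibition over triplicates above the hit cutoff set in the earlier primary screen, cut at about 25% in these data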
Hits are given with their value. Most compounds without a hit are left out; they make up all but 1.2% or so of the library.

`COc1ccc(-n2c(SCC(=O)Nc3nccs3)nc3sc4c(c3c2=O)CCN(C)C4)cc1` gave LANA-H2B inh inactive, ASAP1 inh inactive, CR mimetic SO inactive, ARFGAP1 inh 25, proCasp7 act inactive, procasp3 activ inactive and ARFGAP1 inh conf 27.
`CCNc1nc(-c2sc(NC(=O)C(C)(C)C)nc2C)c(-n2cc(-c3ccccc3)nn2)s1` gave ASAP1 inh inactive, ARFGAP1 inh 32 and ARFGAP1 inh conf inactive.
Screening O=C(CSc1nnc(COc2ccc(Cl)cc2)o1)NC1CC2CCC1C2 (stereo not drawn) returned LANA-H2B inh inactive, ASAP1 inh inactive, CR mimetic SO inactive, ARFGAP1 inh 30, proCasp7 act inactive, procasp3 activ inactive and ARFGAP1 inh conf inactive.
`Cc1cc(NC(=O)CSC2=Nc3ccccc3C3=NC(Cc4ccccc4)C(=O)N23)n[nH]1` (stereo not drawn) gave LANA-H2B inh inactive, ASAP1 inh inactive, CR mimetic SO inactive, ARFGAP1 inh inactive, proCasp7 act inactive and procasp3 activ inactive.
`CCn1c(C)c(C(C)=O)c(N2CCN(c3ccc(OC)cc3)CC2)nc1=S` gave LANA-H2B inh inactive, ASAP1 inh inactive, CR mimetic SO inactive, ARFGAP1 inh 40.7, proCasp7 act inactive, procasp3 activ inactive and ARFGAP1 inh conf inactive.
For O=C(NC(Cc1ccccc1)C(=O)O)C1CCN(S(=O)(=O)c2ccccc2C(F)(F)F)CC1 (stereo not drawn) the results were LANA-H2B inh inactive, ASAP1 inh inactive, CR mimetic SO inactive, ARFGAP1 inh inactive, proCasp7 act inactive and procasp3 activ inactive.
Screening COc1cccc(OC)c1C(=O)Nc1ccc(S(=O)(=O)Nc2ncccn2)cc1 returned LANA-H2B inh inactive, ASAP1 inh inactive, CR mimetic SO inactive, ARFGAP1 inh 27.8, proCasp7 act inactive, procasp3 activ inactive and ARFGAP1 inh conf inactive.
`O=C(NNC(=S)NC1CCCCC1)c1sc2ccccc2c1Cl` gave LANA-H2B inh inactive, ASAP1 inh inactive, CR mimetic SO inactive, ARFGAP1 inh 25, proCasp7 act inactive, procasp3 activ inactive and ARFGAP1 inh conf 60.
Screening CN1CC(=O)Nc2ccccc2C1=O returned LANA-H2B inh inactive, ASAP1 inh inactive, CR mimetic SO inactive, ARFGAP1 inh inactive, proCasp7 act inactive and procasp3 activ inactive.
For O=C(Nc1nnc(Cc2ccc([N+](=O)[O-])cc2)s1)Nc1ccccc1F the results were LANA-H2B inh inactive, ASAP1 inh inactive, CR mimetic SO inactive, ARFGAP1 inh 60, proCasp7 act inactive, procasp3 activ inactive and ARFGAP1 inh conf inactive.
O=C(OCC(=O)N1CCCC1)c1ccc(OC(F)(F)F)cc1 was read as LANA-H2B inh inactive, ASAP1 inh inactive, CR mimetic SO inactive, ARFGAP1 inh 25, proCasp7 act inactive, procasp3 activ inactive and ARFGAP1 inh conf inactive.
CCS(=O)(=O)C(=C1NCCO1)S(=O)(=O)CC was read as LANA-H2B inh inactive, ASAP1 inh inactive, CR mimetic SO inactive, ARFGAP1 inh 25, proCasp7 act inactive, procasp3 activ inactive and ARFGAP1 inh conf inactive.
O=C(NCc1ccccc1)[C@H]1CCCN1C(=O)[C@H]1CCCN1C(=O)c1ccc(F)c(F)c1 was read as ASAP1 inh inactive and ARFGAP1 inh inactive.
For Cn1cccc1/C=C1\SC(=S)N(NC(=O)c2ccc(F)cc2)C1=O the results were LANA-H2B inh inactive, ASAP1 inh inactive, CR mimetic SO inactive, ARFGAP1 inh inactive, proCasp7 act inactive and procasp3 activ inactive.
For Cc1cc(C)cc(NC(=O)C(NCCN2CCOCC2)c2ccccc2)c1 (stereo not drawn) the results were LANA-H2B inh inactive, ASAP1 inh inactive, CR mimetic SO inactive, ARFGAP1 inh inactive, proCasp7 act inactive and procasp3 activ inactive.
For COCCn1c(SCC(=O)Nc2cccnc2Cl)nc2cc(Cl)ccc2c1=O the results were LANA-H2B inh inactive, ASAP1 inh inactive, CR mimetic SO inactive, ARFGAP1 inh inactive, proCasp7 act inactive and procasp3 activ inactive.
For CN(C)/C=C/C1=C([N+](=O)[O-])C(c2cccc([N+](=O)[O-])c2)NC(=O)N1 (stereo not drawn) the results were LANA-H2B inh inactive, ASAP1 inh inactive, CR mimetic SO inactive, ARFGAP1 inh 28, proCasp7 act inactive, procasp3 activ inactive and ARFGAP1 inh conf inactive.
For CCOC(=O)COc1ccccc1C(=O)c1cnn(-c2ccccc2)c1 the results were LANA-H2B inh inactive, ASAP1 inh inactive, CR mimetic SO inactive, ARFGAP1 inh inactive, proCasp7 act inactive and procasp3 activ inactive.
`CCN(CC)c1ccc(C(=O)O)cc1` gave LANA-H2B inh inactive, ASAP1 inh inactive, CR mimetic SO inactive, ARFGAP1 inh inactive, proCasp7 act inactive and procasp3 activ inactive.
For COc1cc2cc(C(=O)NC(C)c3cccc4ccccc34)c(N)nc2cc1OC (stereo not drawn) the results were ASAP1 inh inactive, ARFGAP1 inh 25 and ARFGAP1 inh conf inactive.
`N#C/C(=C\C=C\c1ccccc1)c1nc(-c2ccc3c(c2)OCO3)cs1` gave LANA-H2B inh inactive, ASAP1 inh inactive, CR mimetic SO inactive, ARFGAP1 inh inactive, proCasp7 act inactive and procasp3 activ inactive.
`O=C(Cc1ccccc1)NC1(O)C(=O)c2ccccc2C1=O` gave LANA-H2B inh inactive, ASAP1 inh inactive, CR mimetic SO inactive, ARFGAP1 inh 27, proCasp7 act inactive, procasp3 activ inactive and ARFGAP1 inh conf inactive.
O=C1CC(c2ccccc2)CC(O)=C1C=Nc1ccc(Cl)cc1 (stereo not drawn) was read as LANA-H2B inh inactive, ASAP1 inh inactive, CR mimetic SO inactive, ARFGAP1 inh inactive, proCasp7 act inactive and procasp3 activ inactive.
For COc1cc(CN2CCN(c3cccc(C)c3C)CC2)cc(Br)c1O the results were LANA-H2B inh inactive, ASAP1 inh inactive, CR mimetic SO inactive, ARFGAP1 inh inactive, proCasp7 act inactive and procasp3 activ inactive.
For COc1ccccc1CC(=O)NC1CCCc2ccccc21 (stereo not drawn) the results were LANA-H2B inh inactive, ASAP1 inh inactive, CR mimetic SO inactive, ARFGAP1 inh inactive, proCasp7 act inactive and procasp3 activ inactive.
For O=C1c2ccccc2C2Cc3nnccc3CN12 (stereo not drawn) the results were ASAP1 inh inactive and ARFGAP1 inh inactive.
Screening CCC(CC)C(C(=O)NCc1ccccc1)N1CCN(CCN2CCOCC2)CC1 (stereo not drawn) returned ASAP1 inh inactive and ARFGAP1 inh inactive.

Compound activity deposited in PubChem BioAssay by several laboratories.
